pIC50: −log10 of the molar value. Activity calls are given as the source filed them. The calls are words filed in the database; no cut-off is given here.

Test [1] in a line: (§1) Inhibition of recombinant full length P-RNAase L (1 to 743 residues)expressed in Escherichia coli BL21 (DE3) assessed as inhibition rate in presence of 2-5A AND ATP/MgCl2 by STD-NMR spectroscopy. Set-up: species or system Sus scrofa.
In test [2] the target is T1, 2-5A-dependent ribonuclease (Homo sapiens, UniProt Q05823).
T1 sequence (Q05823 whole entry): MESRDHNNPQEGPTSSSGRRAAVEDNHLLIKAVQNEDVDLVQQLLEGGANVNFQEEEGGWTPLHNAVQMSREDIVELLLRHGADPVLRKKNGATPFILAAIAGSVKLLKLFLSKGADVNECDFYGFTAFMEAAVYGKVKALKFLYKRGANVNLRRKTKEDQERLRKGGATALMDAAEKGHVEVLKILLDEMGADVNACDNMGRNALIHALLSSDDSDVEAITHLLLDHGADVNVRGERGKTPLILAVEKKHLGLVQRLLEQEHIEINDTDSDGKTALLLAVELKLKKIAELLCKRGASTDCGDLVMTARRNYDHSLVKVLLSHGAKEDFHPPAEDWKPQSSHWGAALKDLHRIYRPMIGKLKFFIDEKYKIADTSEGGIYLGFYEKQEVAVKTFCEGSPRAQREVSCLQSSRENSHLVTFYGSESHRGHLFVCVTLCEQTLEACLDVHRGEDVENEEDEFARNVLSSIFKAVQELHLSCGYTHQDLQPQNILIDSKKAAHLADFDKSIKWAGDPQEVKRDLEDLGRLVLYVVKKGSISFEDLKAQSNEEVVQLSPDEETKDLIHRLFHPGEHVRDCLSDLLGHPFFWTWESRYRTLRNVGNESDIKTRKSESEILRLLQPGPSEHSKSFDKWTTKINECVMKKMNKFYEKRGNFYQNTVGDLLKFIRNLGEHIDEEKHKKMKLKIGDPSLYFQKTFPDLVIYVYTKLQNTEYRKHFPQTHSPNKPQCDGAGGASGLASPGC
As to the kind of experiment: Inhibition of recombinant full length H-RNAase L (1 to 741 residues) expressed in Escherichia coli BL21 (DE3) assessed as inhibition rate in presence of 2-5A and ATP/MgCl2 by STD-NMR spectroscopy.

Test [3] is filed under the species Sus scrofa. Described as §1. Conditions: time 60.0 min.
Test [4] has as its target T2, 2-5A-dependent ribonuclease (Homo sapiens) (UniProt Q05823).
T2 sequence (whole entry): T1 sequence (Q05823 whole entry)
Description: Inhibition of recombinant full length H-RNAase L (1 to 741 residues) expressed in Escherichia coli BL21 (DE3) using 5'-FAM-UAA-UCA-AAU-UCU-UAU-UUG-CCC-CAU-UUU-UUU-GGU-UUA-BHQ-1-3' as substrate incubated for 60 min by FRET assay. An outline of the steps:
(§2)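 FRET cleavage assay. Recombinant RNase L (10 nM human or 2.5 nM porcine, final) was preincubated 10 min on ice with graded compound in 25 mM Tris pH 7.4, 100 mM KCl, 10 mM MgCl2, 2.5 mM DTT and 0.5 nM 2-5A. FAM/BHQ1 RNA probe was added and the mix held 1 h at room temperature. Read at ex 480/em 535 nm; triplicates; IC50 from dose-response.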

The species named for test [5] is Sus scrofa. Description: Inhibition of recombinant full length P-RNAase L (1 to 743 residues) expressed in Escherichia coli BL21 (DE3) using 5'-FAM-UAA-UCA-AAU-UCU-UAU-UUG-CCC-CAU-UUU-UUU-GGU-UUA-BHQ-1-3' as substrate incubated for 60 min by FRET assay. Put shortly: as §2
Test [6] can be described thus: Inhibition of P-RNAase L K164E mutant expressed in Escherichia coli BL21 (DE3) assessed as inhibition rate. Set-up: species or system Sus scrofa.
Test [7] can be described thus: Inhibition of full length P-RNAase L expressed in Escherichia coli BL21 (DE3) assessed as inhibition rate incubated for 15 min in presence of 1 nM 2-5A for 15 mins by Coomassie staining based SDS-PAGE analysis. Set-up: species or system Sus scrofa.
Test [8] can be described thus: Inhibition of full length P-RNAase L expressed in Escherichia coli BL21 (DE3) assessed as inhibition rate incubated for 15 min in presence of 5 nM 2-5A for 15 mins by Coomassie staining based SDS-PAGE analysis. Set-up: species or system Sus scrofa.
A short description of test [9]: Inhibition of full length P-RNAase L expressed in Escherichia coli BL21 (DE3) assessed as inhibition rate incubated for 15 min in presence of 20 nM 2-5A for 15 mins by Coomassie staining based SDS-PAGE analysis. Set-up: species or system Sus scrofa.
Test [10] deals with T1, 2-5A-dependent ribonuclease. As to the kind of experiment: Inhibition of full length H-RNAase L expressed in Escherichia coli BL21 (DE3) assessed as inhibition rate incubated for 15 min in presence of 1 nM 2-5A for 15 mins by Coomassie staining based SDS-PAGE analysis.
The target is the same in test [11]. As to the kind of experiment: Inhibition of full length H-RNAase L expressed in Escherichia coli BL21 (DE3) assessed as inhibition rate incubated for 15 min in presence of 5 nM 2-5A for 15 mins by Coomassie staining based SDS-PAGE analysis.
For test [12] the target is unchanged. As to the kind of experiment: Inhibition of full length H-RNAase L expressed in Escherichia coli BL21 (DE3) assessed as inhibition rate incubated for 15 min in presence of 20 nM 2-5A for 15 mins by Coomassie staining based SDS-PAGE analysis.
Test [13] can be described thus: Inhibition of wild type P-RNAase L expressed in Escherichia coli BL21 (DE3) assessed as inhibition rate. Set-up: species or system Sus scrofa.
A short description of test [14]: Inhibition of P-RNAase L R353E mutant expressed in Escherichia coli BL21 (DE3) assessed as inhibition rate. Set-up: species or system Sus scrofa.
Test [15] addresses T2, 2-5A-dependent ribonuclease (Homo sapiens). Description: Inhibition of RNAase L in human A549 cells assessed as rRNA cleavage pretreated at 30 uM for 4 hrs followed by treated with 20 uM 2-5A by […] analysis. Type of test: cell-based. An outline of the steps: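 A549 cells were grown 16 h in RPMI with 10% FBS, then given inhibitor at 3, 10, 30 or 100 μM in fresh medium for 4 h. Trimeric 2-5A (20 μM) was then transfected with lipofectamine 2000 with inhibitor still present, for 2 h more. rRNA cleavage was read from total RNA on Bioanalyzer chips. NP40 lysates were western-blotted for RNase L and beta-actin.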

Test [16] is filed under the species Sus scrofa. Description: Suppression of 2-5A-induced full length P-RNase L oligomerization in presence of upto 2 uM 2-5A at 40 uM by SDS-PAGE analysis. Put shortly:
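Full-length porcine RNase L (0.8 μM) with 5 mM MgCl2 was held 15 min on ice with or without inhibitor, then 15 min on ice with 2-5A. It was cross-linked with dimethyl suberimidate in triethanolamine (pH 8.5) for 1 h at room temperature. Samples were boiled in SDS loading buffer, run on 4-12% SDS-PAGE and stained with Coomassie.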

As to `O=c1c(O)c(-c2cc(O)c(O)c(O)c2)oc2cc(O)cc(O)c12` [MYRICETIN], the pIC50 in test [1] is 3.76; in [2] it was 3.58.

As for `CCCCOC(=O)c1ccc(O)cc1` [BUTYLPARABEN], the inhibition result in the test filed under Sus scrofa [3] is “inactive”. Besides, in [2], the pIC50 was 2.62. Besides, the inhibition entry in test [4] was “Active”.

In the case of `C[S+]([O-])c1sc(Cl)c2c1C(=O)CCC2` (stereo not drawn), the inhibition entry (in [4]; in the test listed under Sus scrofa [5]) was “Active” in each case.

For the compound `O=C(O)c1ccc(Cl)nc1Cl`, the inhibition entry (in test [4]; in the test filed under Sus scrofa [5]) was “Active” in each case.

For the compound `O=c1c(O[C@@H]2O[C@H](CO)[C@H](O)[C@H](O)[C@H]2O)c(-c2ccc(O)c(O)c2)oc2cc(O)cc(O)c12` [HYPEROSIDE], the pIC50 in test [6] was 5.99; in test [2], 5.79; in test [7], 5.83; in [8] it was 5.85; in test [9], 5.85; in test [10], 5.87. The pIC50 in [11] was 5.88; in test [12] it was 5.85; in [13] it was 6.05; in test [14] it was 6.19. Besides, the result in test [15] was inactive. Besides, the inhibition result in the test filed under Sus scrofa [16] was “inactive”.

As to `Oc1ccc(Sc2ccc(O)cc2)cc1`, the inhibition entry (in [4]; in the test filed under Sus scrofa [5]) was “Active” throughout.

On to `Cc1cc(C(=O)O)cc(Cl)n1`, for which the inhibition result (in [4]; in the test filed under Sus scrofa [5]) was “Active” each time.

Take `O=c1cc(-c2ccc(O)cc2)oc2c([C@@H]3O[C@H](CO)[C@@H](O)[C@H](O)[C@H]3O)c(O)cc(O)c12` [VITEXIN]: the pIC50 was 3.96 in test [1] and 3.72 in [2]. The result in [15] was inactive.

These data come from ChEMBL document CHEMBL5042491, “Identification of Small Molecule Inhibitors of RNase L by Fragment-Based Drug Discovery” (J Med Chem, 2022).
